Results: PubChem BioAssay
Activity calls are given as the source filed them.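 Rule for the calls, unless noted: active = viability at or below 10% of carrier control in both of two separate runs; inconclusive = viability at or below 10% in only one of the two runs; inactive = the rest.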

Columns and labels:
[1] = reducers of endogenous Her2 protein level, primary screen, SKBR3 breast tumor cells, AlphaScreen, ATP viability (AID 461;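 active = Her2 level under about 52% in both replicate screens, with viability over 70% of control, limit read from the data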;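 for Her2 level: lower value means less Her2 protein in the cells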;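 for viability: percent of carrier control wells set as 100% viability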); conditions: 18-24 h, measured here: SKBR3 viability, ATP luminescence, at 10 µM
[2] = target: Receptor tyrosine-protein kinase erbB-2 (Homo sapiens) (UniProt P04626); assay: as above; conditions: 18-24 h, at 10 µM, stronger effect = lower value
[3] = SK-BR-3 cell growth inhibitors, pilot screen, 24 h, human (AID 572); conditions: SK-BR-3 viability, CellTiter-Glo luminescence, at 10 µM, stronger effect = lower value;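 note: compound exposure lasted between 18 and 24 h rather than exactly 24 h; 100% = carrier-treated control wells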
[4] = HUVEC growth inhibition – cell-based, human, primary screen (AID 575;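 active = viability at or below 30% in both replicate assays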;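 note: 100% = median of untreated cell wells with 0.1% DMSO on each plate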); conditions: HUVEC proliferation, CellTiter-Glo luminescence, 72 h; at 10 µM; stronger effect = lower value
How it was run: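 Test system: primary human umbilical vein endothelial cells. Quantity: 1250 cells/well. Compound: single 10 µM dose, 0.1% DMSO, from 5x medium stock. Timing: 72 h treatment at 37 °C. Detection: ATP-based CellTiter-Glo luminescent read. Benchmarks: vehicle and MePR control wells. Format: 384-well plates coated with collagen.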

[5] = growth inhibitors of H69AR lung tumor, primary screen, human, duplicate replicates (AID 580;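 active = viability at or under a set limit in both replicates, limit being median viability minus 3 SD, cut at about 48% in these data, passing the limit was not always enough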;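 note: 100% = mean luminescence of untreated wells and 0% = no signal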); conditions: H69AR lung tumor cells viability, ATP luminescence, 72 h; at 10 µM; stronger effect = lower value
[6] = reversal of MRP1-mediated doxorubicin resistance, pilot screen, H69AR cells, doxorubicin co-treatment (AID 601;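 active = viability loss from added drug above about 55%, and viability with drug at most 40%, in both replicates, limit read from the data, passing the limit was not always enough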); conditions: CellTiter-Glo, 72 h, at 10 µM; for differential viability (reversal): stronger effect = higher value
[7] = 384-well plate pilot, post-Golgi transport modulator project, inhibition of yeast transport mutant growth (AID 636; in the data active = inhibition above about 31%); conditions: absorbance 615 nm, about 18 h, stronger effect = higher value
[8] = growth suppression of yeast trafficking mutant, preliminary HTS, modulators of trafficking downstream of Golgi apparatus project, 1536-format plate, OD 615 nm (AID 637; in the data active = inhibition above about 30%); conditions: yeast transport mutant growth, absorbance 615 nm, 18 h; stronger effect = higher value
[9] = H69AR cells + 2 uM doxorubicin, measured here: viability with 2 uM doxorubicin, stronger effect = lower value
[10] = H69AR cells, compound alone cytotoxicity

Chain of Receptor tyrosine-protein kinase erbB-2 (Homo sapiens) (P04626 whole entry, looked up): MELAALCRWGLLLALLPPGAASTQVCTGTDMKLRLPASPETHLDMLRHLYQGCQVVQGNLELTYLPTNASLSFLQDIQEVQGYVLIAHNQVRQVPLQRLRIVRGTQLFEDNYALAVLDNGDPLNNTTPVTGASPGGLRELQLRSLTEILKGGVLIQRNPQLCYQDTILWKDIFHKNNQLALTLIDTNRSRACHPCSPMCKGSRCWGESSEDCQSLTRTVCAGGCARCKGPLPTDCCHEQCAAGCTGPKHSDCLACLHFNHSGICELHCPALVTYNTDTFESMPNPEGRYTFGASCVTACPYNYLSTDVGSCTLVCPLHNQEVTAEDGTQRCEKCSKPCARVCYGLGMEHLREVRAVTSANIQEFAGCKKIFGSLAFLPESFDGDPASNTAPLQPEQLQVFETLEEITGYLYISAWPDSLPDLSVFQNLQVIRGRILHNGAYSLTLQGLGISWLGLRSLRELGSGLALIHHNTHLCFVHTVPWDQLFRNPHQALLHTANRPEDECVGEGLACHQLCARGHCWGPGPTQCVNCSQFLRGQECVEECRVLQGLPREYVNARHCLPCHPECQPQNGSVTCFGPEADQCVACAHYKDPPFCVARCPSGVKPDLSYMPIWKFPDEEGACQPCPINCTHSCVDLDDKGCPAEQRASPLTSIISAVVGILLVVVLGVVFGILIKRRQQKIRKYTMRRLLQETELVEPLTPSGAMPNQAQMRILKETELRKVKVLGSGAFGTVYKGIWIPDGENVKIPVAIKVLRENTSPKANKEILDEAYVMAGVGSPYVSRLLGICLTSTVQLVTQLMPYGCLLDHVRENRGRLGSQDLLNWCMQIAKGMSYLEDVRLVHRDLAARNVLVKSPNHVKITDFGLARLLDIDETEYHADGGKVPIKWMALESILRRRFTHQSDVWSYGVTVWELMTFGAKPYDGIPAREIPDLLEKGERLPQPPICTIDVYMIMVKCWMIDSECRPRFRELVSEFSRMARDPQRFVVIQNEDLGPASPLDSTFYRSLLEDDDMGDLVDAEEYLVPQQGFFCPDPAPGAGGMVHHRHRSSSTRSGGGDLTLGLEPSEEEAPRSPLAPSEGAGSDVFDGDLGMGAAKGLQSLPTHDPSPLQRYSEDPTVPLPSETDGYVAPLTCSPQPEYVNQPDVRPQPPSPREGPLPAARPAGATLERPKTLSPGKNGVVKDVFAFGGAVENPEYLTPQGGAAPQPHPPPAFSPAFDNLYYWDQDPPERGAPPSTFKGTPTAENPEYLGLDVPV

| SMILES | viability [1] | Her2 level [2] | viability [3] | viability [4] | viability [5] | differential viability (reversal) ([6]; H69AR cells + 2 uM doxorubicin) | viability [6, 9] | viability [6, 10] | inhibition [7] | inhibition [8] |
| --- | --- | --- | --- | --- | --- | --- | --- | --- | --- | --- |
| O=C(c1ccccc1)c1ccncc1 | 100% | 76.5% (inactive) | 100% (inactive) | 100% (inactive) | 92.4% (inactive) | -3.62% (inactive) | 96% | 92.4% | -6.05% (inactive) | 5.33% (inactive) |
| CCn1c(C)cc(=S)c2ccccc21 | 114% | 99.5% (inactive) | 114% (inactive) | 98.6% (inactive) | 91.2% (inactive) | 3.92% (inactive) | 87.3% | 91.2% | 1.22% (inactive) | -3.65% (inactive) |
| CCOC(=O)C(NC(C)=O)(Nc1ccc(S(=O)(=O)Nc2nccs2)cc1)C(F)(F)F (stereo not given) | 120% | 106% (inactive) | 120% (inactive) | 102% (inactive) | 109% (inactive) | 3.07% (inactive) | 106% | 109% | 0.39% (inactive) | 8.57% (inactive) |
| CCn1cc(C(C)NC(=O)COc2ccc(Cl)cc2C)c(C)n1 (stereo not given) | 97% | 101% (inactive) | 97% (inactive) | 93.9% (inactive) | 105% (inactive) | 13.9% (inactive) | 91.3% | 105% | -2.89% (inactive) | -4% (inactive) |
| COc1ccc(NC(=O)CCS(=O)(=O)c2ccc(OC)cc2)cc1 | 96% | 104% (inactive) | 96% (inactive) | 94.8% (inactive) | 83.4% (inactive) | -9.78% (inactive) | 93.2% | 83.4% | -0.4% (inactive) | -7.26% (inactive) |
| CCOc1ccc(Cl)cc1S(=O)(=O)N1CCCC1 | 100% | 94.5% (inactive) | 100% (inactive) | 101% (inactive) | 88.8% (inactive) | -5.74% (inactive) | 94.5% | 88.8% | -4.34% (inactive) | -1.11% (inactive) |
| COc1ccc(C(=O)Nn2c(C3CCC3)nc3ccccc3c2=O)c(OC)c1 | 93.5% | 97% (inactive) | 93.5% (inactive) | 85.8% (inactive) | 111% (inactive) | 30% (inactive) | 80.7% | 111% | -1.56% (inactive) | 1.9% (inactive) |
| N#Cc1ccccc1NC(=O)CSc1nnc(-c2ccccc2)n1-c1ccccc1 | 81.5% | 83% (inactive) | 81.5% (inactive) | 102% (inactive) | 30.3% (active) | -63.4% (inactive) | 93.8% | 30.3% | 1.49% (inactive) | -0.32% (inactive) |
| CCOC(=O)CSc1nnc(Cn2nnc(-c3ccccc3)n2)n1CC | 95.5% | 84% (inactive) | 95.5% (inactive) | 107% (inactive) | 90.7% (inactive) | -2.04% (inactive) | 92.7% | 90.7% | -7.2% (inactive) | -3.17% (inactive) |
| Cc1ccc(S(=O)(=O)N(CC(=O)NCc2ccco2)Cc2ccccc2F)cc1 | 92% | 108% (inactive) | 92% (inactive) | 104% (inactive) | 107% (inactive) | 21.3% (inactive) | 85.5% | 107% | -2.67% (inactive) | -5.97% (inactive) |
| CCN1CCN(S(=O)(=O)c2ccc(S(=O)(=O)N(CC)Cc3ccccc3)cc2)CC1 | 98% | 94% (inactive) | 98% (inactive) | 82.1% (inactive) | 91.9% (inactive) | -7.05% (inactive) | 99% | 91.9% | -4.27% (inactive) | -1.13% (inactive) |
| Cc1c(C(=O)O)sc2ncn(C)c(=O)c12 | 106% | 78% (inactive) | 106% (inactive) | 100% (inactive) | 103% (inactive) | 11.7% (inactive) | 91.7% | 103% | -7.76% (inactive) | -4% (inactive) |
| COC(=O)c1cnn2c(C(F)(F)F)cc(-c3ccco3)nc12 | 99% | 80% (inactive) | 99% (inactive) | 79.9% (inactive) | 64.8% (inactive) | -11.7% (inactive) | 76.5% | 64.8% | -4.61% (inactive) | 0.82% (inactive) |
| CCOC(=O)c1cc(C)n(CCCN2CCOCC2)c1C | 90.5% | 85% (inactive) | 90.5% (inactive) | 92.4% (inactive) | 91.1% (inactive) | -4.19% (inactive) | 95.2% | 91.1% | -0.66% (inactive) | 1.11% (inactive) |
